Laboratory results taken from ChEMBL document CHEMBL1157100, “The alkyl-connected 2-amino-6-vinylpurine (AVP) crosslinking agent for improved selectivity to the cytosine base in RNA” (Bioorg Med Chem, 2010).
Calls of active or inactive are those of the source. The calls are words filed in the database; no cut-off is given here.

Tests used:
Format in all cases: nucleic-acid assay
Nucleic Acid [1] = assay: Binding affinity to FAM-tagged r-(GAAAYAAGAGGAAAGA)-RNA assessed as crosslinking by PAGE
In short: (§1)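 Reactive ODN at 10 µM with 1 µM FAM-labeled target DNA or RNA in 100 mM NaCl, 50 mM MES pH 5 plus RNase OUT, mixed at 0 °C and then incubated at 37 °C. Reactions were stopped at set times with formamide/EDTA/bromophenol blue buffer. Products were resolved on 15% denaturing polyacrylamide gel with 7 M urea, and FAM band intensities were quantified to give crosslinking yield.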

Nucleic Acid [2] = assay: Binding affinity to FAM-tagged r-(GAAAYAAGAGGAAAGA)-RNA assessed as crosslinking at 10 uM by alkylation method; in short: as §1
Nucleic Acid [3] = assay: Binding affinity to FAM-tagged d-(GAAAYAAGAGGAAAGA)-DNA assessed as crosslinking at 10 uM by alkylation method; in short: as §1

- Activity (Nucleic Acid [1]): Active
- Activity (Nucleic Acid [2]): Active
- Activity (Nucleic Acid [3]): Active
SMILES: CSCCc1nc(N)nc2c1ncn2CC[C@H]1C[C@H](OP(=O)(O)OC[C@H]2O[C@@H](n3cc(C)c(=O)[nH]c3=O)C[C@@H]2OP(=O)(O)OC[C@H]2O[C@@H](n3cc(C)c(=O)[nH]c3=O)C[C@@H]2OP(=O)(O)OC[C@H]2O[C@@H](n3ccc(N)nc3=O)[C@H](O)[C@@H]2OP(=O)(O)OC[C@H]2O[C@@H](n3cc(C)c(=O)[nH]c3=O)C[C@@H]2OP(=O)(O)OC[C@H]2O[C@@H](n3ccc(N)nc3=O)[C@H](O)[C@@H]2OP(=O)(O)OC[C@H]2O[C@@H](n3ccc(N)nc3=O)[C@H](O)[C@@H]2OP(=O)(O)OC[C@H]2O[C@@H](n3cc(C)c(=O)[nH]c3=O)C[C@@H]2OP(=O)(O)OC[C@H]2O[C@@H](n3cc(C)c(=O)[nH]c3=O)C[C@@H]2OP(=O)(O)OC[C@H]2O[C@@H](n3cc(C)c(=O)[nH]c3=O)C[C@@H]2OP(=O)(O)OC[C@H]2O[C@@H](n3ccc(N)nc3=O)[C@H](O)[C@@H]2OP(=O)(O)OC[C@H]2O[C@@H](n3cc(C)c(=O)[nH]c3=O)C[C@@H]2OP(=O)(O)O)[C@@H](COP(=O)(O)O[C@H]2C[C@H](n3cc(C)c(=O)[nH]c3=O)O[C@@H]2COP(=O)(O)O[C@H]2C[C@H](n3cc(C)c(=O)[nH]c3=O)O[C@@H]2COP(=O)(O)O[C@H]2C[C@H](n3cc(C)c(=O)[nH]c3=O)O[C@@H]2COP(=O)(O)O[C@H]2[C@@H](O)[C@H](n3ccc(N)nc3=O)O[C@@H]2CO)O1
